In ChEMBL document CHEMBL1146554, “Antioxidative meroterpenoids from the brown alga Cystoseira crinita” (J Nat Prod, 2003):
Converted amounts (≈) assume the structure as drawn. The source made the active and inactive calls. The calls are words filed in the database; no cut-off is given here.

What was measured:
[1] = tested on: Radical scavenging activity; experiment: Antioxidant activity assessed as DPPH radical scavenging activity at 23 uM after 30 mins; assay type: functional
Outline: (§1)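 Samples in EtOH (100 µL) mixed with 25 µL of 1 mM DPPH in EtOH plus 75 µL EtOH, then shaken briefly. Kept 30 min at room temperature in the dark. Absorbance read at 517 nm. % scavenging calculated against control, with blank and sample-blank corrections.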

[2] = Superoxide radical scavenging activity assessed as trolox equivalents by photochemiluminescence assay
Outline: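 Photochemiluminescence with luminol acting as photosensitizer and detection reagent, generating superoxide. Mix of 2.29 mL reagent 1 (solvent/diluent), 200 µL buffer reagent, 25 µL photosensitizer and 10 µL sample in ethanol or Trolox standard in water. Antioxidant capacity taken from the integral under the curve and expressed as Trolox equivalents.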

[3] = tested on: Aspergillus pseudoglaucus; experiment: Antimicrobial activity against Eurotium repens at 50 ug/disk by agar diffusion assay; assay type: functional, organism-based
Outline: (§2)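 Agar diffusion assay with discs loaded at 50 µg/disk, run against the bacteria, fungi and the green microalga Chlorella fusca.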

Escherichia coli = experiment: Antimicrobial activity against Escherichia coli at 50 ug/disk by agar diffusion assay; assay type: functional, organism-based; outline: as §2
Microbotryum violaceum = experiment: Antimicrobial activity against Microbotryum violaceum at 50 ug/disk by agar diffusion assay; assay type: functional, organism-based; outline: as §2
Mycotypha microspora = experiment: Antimicrobial activity against Mycotypha microspora at 50 ug/disk by agar diffusion assay; assay type: functional, organism-based; outline: as §2
[4] = Antioxidant activity assessed as inhibition of FeSO4-induced lipid peroxidation at 82 uM by TBARS assay; assay type: functional
Outline: (§3)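 Linolenic acid methyl ester oxidized under FeSO4 catalysis in 50 mM phosphate buffer pH 7.2 at 50 °C. BHT in ethanol added to stop further oxidation. TBARS developed with trichloroacetic and thiobarbituric acid, 60 °C for 30 min. Read A532 minus A600 background. % inhibition calculated versus uninhibited control, with blank and sample-blank corrections.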

[5] = tested on: Radical scavenging activity; experiment: Antioxidant activity assessed as DPPH radical scavenging activity at 58 uM after 30 mins; assay type: functional; outline: as §1
[6] = Antioxidant activity assessed as inhibition of FeSO4-induced lipid peroxidation at 16 uM by TBARS assay; assay type: functional; outline: as §3
[7] = ABTS radical scavenging activity assessed as trolox equivalents by TEAC assay; assay type: physicochemical
Outline: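 ABTS radical cation made by passing ABTS in PBS through manganese dioxide, then filtered (0.2 µm). Diluted in 5 mM PBS pH 7.4 to A734 0.700 and preincubated 2 h at room temperature. 1 mL radical mixed with 200 µL ethanolic sample, vortexed 30 s, centrifuged. A734 of lower phase read exactly 2 min after mixing. PBS and ethanol blanks included. Trolox standards used; value is mM Trolox equivalent to 1.0 mM compound.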

[8] = tested on: Radical scavenging activity; experiment: Antioxidant activity assessed as DPPH radical scavenging activity at 6 uM after 30 mins; assay type: functional; outline: as §1
[9] = tested on: Radical scavenging activity; experiment: Antioxidant activity assessed as DPPH radical scavenging activity at 12 uM after 30 mins; assay type: functional; outline: as §1
[10] = Antioxidant activity assessed as inhibition of FeSO4-induced lipid peroxidation at 164 uM by TBARS assay; assay type: functional; outline: as §3
[Chlorella] fusca = Antimicrobial activity against 'Chlorella' fusca at 50 ug/disk by agar diffusion assay; assay type: functional, organism-based; details: Scenedesmus fuscus; outline: as §2
[11] = Antioxidant activity assessed as inhibition of FeSO4-induced lipid peroxidation at 8 uM by TBARS assay; assay type: functional; outline: as §3
[12] = Antioxidant activity assessed as inhibition of FeSO4-induced lipid peroxidation at 33 uM by TBARS assay; assay type: functional; outline: as §3
[13] = tested on: Radical scavenging activity; experiment: Antioxidant activity assessed as DPPH radical scavenging activity at 115 uM after 30 mins; assay type: functional; outline: as §1
[14] = tested on: Radical scavenging activity; experiment: Antioxidant activity assessed as DPPH radical scavenging activity at 230 uM after 30 mins; assay type: functional; outline: as §1
Priestia megaterium = experiment: Antimicrobial activity against Bacillus megaterium at 50 ug/disk by agar diffusion assay; assay type: functional, organism-based; outline: as §2
[15] = Cytotoxicity against human HM02 cells; assay type: functional
Outline: (§4)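 Cytotoxicity tested on HM02 gastric adenocarcinoma, HepG2 hepatocellular carcinoma and MCF7 breast adenocarcinoma lines following NCI standards.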

HepG2 = experiment: Cytotoxicity against human HepG2 cells; assay type: functional; outline: as §4
MCF7 = experiment: Cytotoxicity against human MCF7 cells; assay type: functional; outline: as §4

Activity [7] [mmol/L] | SMILES | Activity [1] [%] | Activity [2] [mmol/L] | Activity [3] | Activity (Escherichia coli) | Activity (Microbotryum violaceum) | Activity (Mycotypha microspora) | inhibition [4] [%] | Activity [5] [%] | inhibition [6] [%] | Activity [8] [%] | Activity [9] [%] | inhibition [10] [%] | Activity ([Chlorella] fusca) | inhibition [11] [%] | inhibition [12] [%] | Activity [13] [%] | Activity [14] [%] | Activity (Priestia megaterium) | also measured
0.3 | CC1=CC(=O)C=C(C/C=C(\C)CC(=O)/C=C(/C)CC/C=C(\C)Cc2cc(C)co2)C1=O | 5.5 | 1.41 | inactive | inactive | inactive | inactive | 38.7 | 12.2 | 16.1 | 1.1 | 1.8 | 54.4 | inactive | 11.1 | 24.4 | 22.8 | 38.6 | inactive | 
0.63 | Cc1c(C)c2c(c(C)c1O)CC[C@@](C)(CCC[C@H](C)CCC[C@H](C)CCCC(C)C)O2 [ALPHA-TOCOPHEROL] | 33.9 | 1.26 |  |  |  |  | 71.2 | 88.1 | 32.1 | 8.2 | 16.3 | 72.7 |  | 13.1 | 67.6 | 94.9 | 95.2 |  | 
0.14 | CC(C)=CCC/C(C)=C/CC/C(C)=C\C(=O)C/C(C)=C/Cc1cc(O)cc(C)c1O | 25.5 | 1.35 | inactive | inactive | inactive | inactive | 66.8 | 67.2 | 12.1 | 6.9 | 11.8 | 71.8 | inactive | 10.7 | 28.6 | 95.4 | 95.4 | inactive | 
 | CC1=CC(=O)C=C(C/C=C(\C)CC(=O)/C=C(\C)CC/C=C(\C)Cc2cc(C)co2)C1=O | 2.9 |  |  |  |  |  | 31.4 | 8.1 | 14.2 | 1 | 2.2 | 43.3 |  | 7.6 | 20.2 | 16 | 29 |  | 
 | Cc1cc(C(C)(C)C)c(O)c(C(C)(C)C)c1 | 5.6 |  |  |  |  |  | 63.3 | 11.8 | 35.4 | 1.2 | 2.9 | 69.3 |  | 23.1 | 49.1 | 22 | 35.6 |  | 
0.37 | CC(C)=CC(=O)C/C(C)=C/CC/C(C)=C/C(=O)C/C(C)=C/Cc1cc(O)cc(C)c1O | 29.1 | 1.39 | inactive | inactive | inactive | inactive | 70.1 | 80.8 | 20.3 | 7.6 | 14.3 | 72.2 | inactive | 13.6 | 39.9 | 95.7 | 95.5 | inactive | 
 | CC(C)=CCC/C(C)=C/C(=O)C/C(C)=C/Cc1cc(O)cc(C)c1O | 11.2 |  | inactive | inactive | inactive | inactive | 43.1 | 29.8 | 19.8 | 2.6 | 3.7 | 66.8 | inactive | 9.2 | 22.2 | 59.1 | 94.1 | inactive | 
 | CC(C)=CC(O)C/C(C)=C/CC/C(C)=C/C(=O)C/C(C)=C/Cc1cc(O)cc(C)c1O (centres undefined) | 18.1 |  | inactive | inactive | inactive | inactive | 55.4 | 49.2 | 11.7 | 4.6 | 7.4 | 68.9 | inactive | 7.8 | 17.6 | 93.2 | 96.1 | inactive | 
 | CC(C)=CCC/C(C)=C/CC/C(C)=C/C(=O)C/C(C)=C/Cc1cc(O)cc(C)c1O | 24.4 |  | inactive | inactive | inactive | inactive | 61.7 | 67.4 | 17 | 6 | 8.6 | 70.8 | inactive | 13.3 | 24.3 | 95 | 94.4 | inactive | 
 | CC(C)=CCC/C(C)=C\C(=O)C/C(C)=C/Cc1cc(O)cc(C)c1O | 17.7 |  |  |  |  |  | 52.9 | 50.2 | 19.9 | 2.6 | 5.9 | 66.5 |  | 13.2 | 28.8 | 92.1 | 92.5 |  | 
 | CC(C)=CC(O)C/C(C)=C/CC/C(C)=C\C(=O)C/C(C)=C/Cc1cc(O)cc(C)c1O (centres undefined) | 17.1 |  | inactive | inactive | inactive | inactive | 60.4 | 55.2 | 10.4 | 5.8 | 9.7 | 70.3 | inactive | 4.9 | 19.2 | 95.5 | 95.5 | inactive | 

SMILES | Activity [7] [mmol/L] | Activity [1] [%] | Activity [2] [mmol/L] | Activity [3] | Activity (Escherichia coli) | Activity (Microbotryum violaceum) | Activity (Mycotypha microspora) | inhibition [4] [%] | Activity [5] [%] | inhibition [6] [%] | Activity [8] [%] | Activity [9] [%] | inhibition [10] [%] | Activity ([Chlorella] fusca) | inhibition [11] [%] | inhibition [12] [%] | Activity [13] [%] | Activity [14] [%] | Activity (Priestia megaterium) | also measured
C/C(=C\C(=O)C/C(C)=C/Cc1cc(O)cc(C)c1O)CC/C=C(\C)Cc1cc(C)co1 | 0.08 | 24.9 | 1.06 | inactive | inactive | inactive | inactive | 69.3 | 65.4 | 25.8 | 8 | 12.5 | 74.9 | inactive | 15.1 | 41.2 | 95.2 | 95.4 | inactive | GI50 [15]: 0.3 µg/mL (≈ 0.71 µM); LC50 [15]: 3.4 µg/mL (≈ 8.05 µM); TGI [15]: 0.6 µg/mL (≈ 1.42 µM); GI50 (HepG2): 1.8 µg/mL (≈ 4.26 µM); LC50 (HepG2): > 10 µg/mL; TGI (HepG2): 4 µg/mL (≈ 9.47 µM); GI50 (MCF7): 1.3 µg/mL (≈ 3.08 µM); LC50 (MCF7): 3.7 µg/mL (≈ 8.76 µM); TGI (MCF7): 2.1 µg/mL (≈ 4.97 µM)
